Reference: ChEMBL document CHEMBL1287648, “Development of 3-aryl-1-isoquinolinamines as potent antitumor agents based on CoMFA” (Eur J Med Chem, 2010)

Assays:
CAKI-1 = assay: Cytotoxicity against human Caki1 cells by sulforhodamine B method; assay type: functional, cell-based
PANC-1 = assay: Cytotoxicity against human PANC1 cells by sulforhodamine B method; assay type: functional, cell-based
HCT-116 = assay: Cytotoxicity against human HCT116 cells by sulforhodamine B method; assay type: functional, cell-based
OVCAR-3 = assay: Cytotoxicity against human OVCAR-3 cells by sulforhodamine B method; assay type: functional, cell-based
MDA-MB-231 = assay: Cytotoxicity against human MDA-MB-231 cells by sulforhodamine B method; assay type: functional, cell-based
PC-3 = assay: Cytotoxicity against human PC3 cells by sulforhodamine B method; assay type: functional, cell-based
SNB-19 = assay: Cytotoxicity against human SNB19 cells by sulforhodamine B method; assay type: functional, cell-based
A549 = assay: Cytotoxicity against human A549 cells by sulforhodamine B method; assay type: functional, cell-based
SK-MEL-28 = assay: Cytotoxicity against human SK-MEL-28 cells by sulforhodamine B method; assay type: functional, cell-based
HeLa [1] = assay: Cell cycle arrest in human HeLa cells assessed as accumulation at S phase at 300 nM after 24 hrs using propidium iodide staining by flow cytometry relative to control; assay type: functional
Summary of the method: (§1)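 HeLa cells exposed 24 h to compound (50–500 nM range) or left untreated, then washed and harvested. DNA was stained with propidium iodide and cell-cycle phase distribution measured by flow cytometry.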

HeLa [2] = assay: Induction of apoptosis in human HeLa cells at 50 nM after 24 hrs using propidium iodide/annexin V staining by flow cytometry relative to control; assay type: functional
Summary of the method: (§2)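 Annexin V/PI apoptosis assay: HeLa cells given compound (50–500 nM, 24 h) or no treatment, then co-stained with FITC-annexin V and propidium iodide. Phosphatidylserine externalization was scored by flow cytometry, with early apoptotic (annexin V-positive) and late apoptotic quadrants read separately.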

HeLa [3] = assay: Cell cycle arrest in human HeLa cells assessed as accumulation at S phase at 500 nM after 24 hrs using propidium iodide staining by flow cytometry relative to control; assay type: functional; summary of the method: as §1
HeLa [4] = assay: Cell cycle arrest in human HeLa cells assessed as accumulation at G2/M phase at 200 nM after 24 hrs using propidium iodide staining by flow cytometry relative to control; assay type: functional; summary of the method: as §1
HeLa [5] = assay: Cell cycle arrest in human HeLa cells assessed as accumulation at G1 phase at 500 nM after 24 hrs using propidium iodide staining by flow cytometry relative to control; assay type: functional; summary of the method: as §1
HeLa [6] = assay: Cell cycle arrest in human HeLa cells assessed as accumulation at S phase at 200 nM after 24 hrs using propidium iodide staining by flow cytometry relative to control; assay type: functional; summary of the method: as §1
HeLa [7] = assay: Cell cycle arrest in human HeLa cells assessed as accumulation at G2/M phase at 300 nM after 24 hrs using propidium iodide staining by flow cytometry relative to control; assay type: functional; summary of the method: as §1
HeLa [8] = assay: Cell cycle arrest in human HeLa cells assessed as accumulation at G1 phase at 100 nM after 24 hrs using propidium iodide staining by flow cytometry relative to control; assay type: functional; summary of the method: as §1
HeLa [9] = assay: Cell cycle arrest in human HeLa cells assessed as accumulation at G2/M phase at 100 nM after 24 hrs using propidium iodide staining by flow cytometry relative to control; assay type: functional; summary of the method: as §1
HeLa [10] = assay: Induction of apoptosis in human HeLa cells at 300 nM after 24 hrs using propidium iodide/annexin V staining by flow cytometry relative to control; assay type: functional; summary of the method: as §2
HeLa [11] = assay: Cell cycle arrest in human HeLa cells assessed as accumulation at G1 phase at 300 nM after 24 hrs using propidium iodide staining by flow cytometry relative to control; assay type: functional; summary of the method: as §1
HeLa [12] = assay: Cell cycle arrest in human HeLa cells assessed as accumulation at G1 phase at 50 nM after 24 hrs using propidium iodide staining by flow cytometry relative to control; assay type: functional; summary of the method: as §1
HeLa [13] = assay: Induction of apoptosis in human HeLa cells at 100 nM after 24 hrs using propidium iodide/annexin V staining by flow cytometry relative to control; assay type: functional; summary of the method: as §2
HeLa [14] = assay: Cell cycle arrest in human HeLa cells assessed as accumulation at S phase at 50 nM after 24 hrs using propidium iodide staining by flow cytometry relative to control; assay type: functional; summary of the method: as §1
HeLa [15] = assay: Cell cycle arrest in human HeLa cells assessed as accumulation at G1 phase at 200 nM after 24 hrs using propidium iodide staining by flow cytometry relative to control; assay type: functional; summary of the method: as §1
HeLa [16] = assay: Cell cycle arrest in human HeLa cells assessed as accumulation at G2/M phase at 500 nM after 24 hrs using propidium iodide staining by flow cytometry relative to control; assay type: functional; summary of the method: as §1
HeLa [17] = assay: Induction of apoptosis in human HeLa cells at 200 nM after 24 hrs using propidium iodide/annexin V staining by flow cytometry relative to control; assay type: functional; summary of the method: as §2
HeLa [18] = assay: Cell cycle arrest in human HeLa cells assessed as accumulation at G2/M phase at 50 nM after 24 hrs using propidium iodide staining by flow cytometry relative to control; assay type: functional; summary of the method: as §1
HeLa [19] = assay: Induction of apoptosis in human HeLa cells at 500 nM after 24 hrs using propidium iodide/annexin V staining by flow cytometry relative to control; assay type: functional; summary of the method: as §2
HeLa [20] = assay: Cell cycle arrest in human HeLa cells assessed as accumulation at S phase at 100 nM after 24 hrs using propidium iodide staining by flow cytometry relative to control; assay type: functional; summary of the method: as §1

| Compound | IC50 (CAKI-1) [µM] | IC50 (PANC-1) [µM] | IC50 (HCT-116) [µM] | IC50 (OVCAR-3) [µM] | IC50 (MDA-MB-231) [µM] | IC50 (PC-3) [µM] | IC50 (SNB-19) [µM] | IC50 (A549) [µM] | IC50 (SK-MEL-28) [µM] | also measured |
| --- | --- | --- | --- | --- | --- | --- | --- | --- | --- | --- |
| Cc1cccc(-c2cc3cc(C)ccc3c(N)n2)c1 | 0.16 | 0.2 | 0.18 | 0.15 | 0.15 | 0.22 | 0.21 | 0.182 | 0.25 | – |
| COc1cc(OC)cc(-c2cc3cc(OC)c(OC)cc3c(N)n2)c1 | 0.54 | 0.7 | 0.77 | 0.19 | 0.4 | 0.72 | 0.4 | 0.282 | 0.69 | – |
| Cc1ccccc1-c1cc2c(N(C)C)cccc2c(N)n1 | > 10 | > 10 | > 10 | > 10 | > 10 | > 10 | > 10 | > 10 | > 10 | – |
| Cc1ccc2c(N)nc(-c3ccc4c(c3)OCO4)cc2c1 | 0.11 | 0.22 | 0.16 | 0.16 | 0.13 | 0.19 | 0.23 | 0.141 | 0.22 | – |
| COc1cccc(-c2cc3cc(C)ccc3c(N)n2)c1 | 0.69 | 1.28 | 0.59 | 0.47 | 0.57 | 1.19 | 0.75 | 0.107 | 0.72 | – |
| COc1ccc(-c2cc3cc(C)ccc3c(N)n2)c(C)c1 | 0.12 | 0.24 | 0.17 | 0.17 | 0.15 | 0.25 | 0.28 | 0.17 | 0.29 | – |
| Cc1ccc2c(N)nc(-c3c(C)cccc3C)cc2c1 | 0.12 | 0.21 | 0.17 | 0.16 | 0.14 | 0.24 | 0.24 | 0.38 | 0.23 | – |
| Cc1ccc2cc(-c3ccccc3C)nc(N)c2c1 | 0.14 | 0.2 | 0.12 | 0.1 | 0.075 | 0.26 | 0.16 | 0.0537 | 0.18 | – |
| COc1cc2cc(-c3ccccc3)nc(N)c2cc1OC | 0.59 | 0.67 | 0.52 | 0.27 | 0.44 | 0.58 | 0.71 | 0.129 | 0.75 | – |
| COc1ccc(-c2cc3c(N(C)C)cccc3c(N)n2)cc1OC | > 10 | > 10 | > 10 | > 10 | > 10 | > 10 | > 10 | > 10 | > 10 | – |
| COc1cccc(-c2cc3ccc(C)cc3c(N)n2)c1 | 0.14 | 0.47 | 0.21 | 0.24 | 0.17 | 0.42 | 0.48 | 0.447 | 0.41 | – |
| COc1ccc(-c2cc3cc(C)ccc3c(N)n2)cc1OC | 0.51 | 1.75 | 0.85 | 0.57 | 0.66 | 2.69 | 2.15 | 0.562 | 1.41 | – |
| COc1cccc(-c2cc3cc(OC)c(OC)cc3c(N)n2)c1 | 0.17 | 0.19 | 0.16 | 0.074 | 0.14 | 0.18 | 0.22 | 0.759 | 0.23 | Activity (HeLa [1]): 6.6%; Activity (HeLa [2]): 5.92%; Activity (HeLa [3]): 4.77%; Activity (HeLa [4]): 73.06%; Activity (HeLa [5]): 8.25%; Activity (HeLa [6]): 11.36%; Activity (HeLa [7]): 83.14%; Activity (HeLa [8]): 35.29%; Activity (HeLa [9]): 48.59%; Activity (HeLa [10]): 9.78%; Activity (HeLa [11]): 10.26%; Activity (HeLa [12]): 48.83%; Activity (HeLa [13]): 6.14%; Activity (HeLa [14]): 15.37%; Activity (HeLa [15]): 15.58%; Activity (HeLa [16]): 86.98%; Activity (HeLa [17]): 8.8%; Activity (HeLa [18]): 35.8%; Activity (HeLa [19]): 12.52%; Activity (HeLa [20]): 16.12% |
| Cc1ccc2c(N)nc(-c3ccccc3C)cc2c1 | – | – | – | – | – | – | – | 0.162 | – | – |
| COc1cc2cc(-c3ccccc3C)nc(N)c2cc1OC | 0.67 | 0.83 | 0.78 | 0.38 | 0.54 | 1.25 | 0.56 | 0.437 | 0.91 | – |
| CN(C)c1cccc2c(N)nc(-c3ccccc3)cc12 | > 10 | > 10 | > 10 | > 10 | > 10 | > 10 | > 10 | > 10 | > 10 | – |
